Data reported in ChEMBL document CHEMBL3763128, “Synthesis and antibacterial evaluation of novel 4″-glycyl linked quinolyl-azithromycins with potent activity against macrolide-resistant pathogens” (2016).
Converted amounts (≈) assume the structure as drawn.

Legend:
Assay type in all cases: functional
[1] = system: Streptococcus pneumoniae; experiment: Antibacterial activity against erythromycin-susceptible Streptococcus pneumoniae by agar microdilution method
Summary of the method: (§1)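 MIC by agar microdilution following NCCLS guidelines. Values in μg/mL. Only differences of more than one twofold dilution were treated as significant. Ery-S denotes erythromycin-susceptible strains.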

[2] = system: Staphylococcus aureus; experiment: Antibacterial activity against inducibly macrolide-lincosamide-streptogramin B resistant Staphylococcus aureus by agar microdilution method
Summary of the method: (§2)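 Agar microdilution per NCCLS guidelines; MIC reported in μg/mL; differences treated as significant only when more than a factor of 2 (one dilution) apart.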

[3] = system: Staphylococcus aureus; experiment: Antibacterial activity against constitutive macrolide-lincosamide-streptogramin B resistant Staphylococcus aureus by agar microdilution method; summary of the method: as §2
[4] = system: Streptococcus pyogenes; experiment: Antibacterial activity against inducibly macrolide-lincosamide-streptogramin B resistant Streptococcus pyogenes by agar microdilution method; summary of the method: as §2
[5] = system: Moraxella catarrhalis; experiment: Antibacterial activity against Moraxella catarrhalis by agar microdilution method; summary of the method: as §1
[6] = system: Haemophilus influenzae; experiment: Antibacterial activity against Haemophilus influenzae by agar microdilution method; summary of the method: as §1
[7] = system: Streptococcus pneumoniae; experiment: Antibacterial activity against constitutive macrolide-lincosamide-streptogramin B resistant Streptococcus pneumoniae by agar microdilution method; summary of the method: as §2
[8] = system: Staphylococcus aureus; experiment: Antibacterial activity against erythromycin-susceptible Staphylococcus aureus by agar microdilution method; summary of the method: as §1
[9] = system: Staphylococcus aureus; experiment: Antibacterial activity against efflux mediated macrolide resistant Staphylococcus aureus by agar microdilution method; summary of the method: as §2
[10] = system: Streptococcus pyogenes; experiment: Antibacterial activity against efflux mediated macrolide resistant Streptococcus pyogenes by agar microdilution method; summary of the method: as §2
[11] = system: Streptococcus pyogenes; experiment: Antibacterial activity against erythromycin-susceptible Streptococcus pyogenes by agar microdilution method; summary of the method: as §1
[12] = system: Streptococcus pyogenes; experiment: Antibacterial activity against constitutive macrolide-lincosamide-streptogramin B resistant Streptococcus pyogenes by agar microdilution method; summary of the method: as §2
[13] = system: Streptococcus pneumoniae; experiment: Antibacterial activity against efflux mediated macrolide resistant Streptococcus pneumoniae by agar microdilution method; summary of the method: as §2

| SMILES | MIC [1] | MIC [2] | MIC [3] | MIC [4] | MIC [5] | MIC [6] | MIC [7] | MIC [8] | MIC [9] | MIC [10] | MIC [11] | MIC [12] | MIC [13] |
| --- | --- | --- | --- | --- | --- | --- | --- | --- | --- | --- | --- | --- | --- |
| CCC1OC(=O)[C@H](C)[C@@H](O[C@H]2C[C@@](C)(OC)[C@@H](OC(=O)CNCCCNCCOCCOCCNc3cc4c(cc3F)c(=O)c(C(=O)O)cn4C3CC3)[C@H](C)O2)C(C)[C@@H](O[C@@H]2O[C@H](C)C[C@H](N(C)C)[C@H]2O)[C@](C)(O)C[C@@H](C)CN(C)[C@H](C)[C@@H](O)[C@]1(C)O (single isomer, unassigned) | ≤ 0.125 µg/mL | 4 µg/mL (≈ 3.23 µM) | > 64 µg/mL | 0.5 µg/mL (≈ 0.403 µM) | 2 µg/mL (≈ 1.61 µM) | 4 µg/mL (≈ 3.23 µM) | 2 µg/mL (≈ 1.61 µM) | ≤ 0.125 µg/mL | 2 µg/mL (≈ 1.61 µM) | 1 µg/mL (≈ 0.807 µM) | ≤ 0.125 µg/mL | 4 µg/mL (≈ 3.23 µM) | 1 µg/mL (≈ 0.807 µM) |
| CCC1OC(=O)[C@H](C)[C@@H](O[C@H]2C[C@@](C)(OC)[C@@H](OC(=O)CNCCCNCCOCCNc3cc4c(=O)c(C(=O)O)cn(C5CC5)c4cc3Cl)[C@H](C)O2)C(C)[C@@H](O[C@@H]2O[C@H](C)C[C@H](N(C)C)[C@H]2O)[C@](C)(O)C[C@@H](C)CN(C)[C@H](C)[C@@H](O)[C@]1(C)O (single isomer, unassigned) | ≤ 0.125 µg/mL | 0.5 µg/mL (≈ 0.413 µM) | > 64 µg/mL | 0.25 µg/mL (≈ 0.206 µM) | 0.25 µg/mL (≈ 0.206 µM) | 2 µg/mL (≈ 1.65 µM) | 0.25 µg/mL (≈ 0.206 µM) | ≤ 0.125 µg/mL | 0.5 µg/mL (≈ 0.413 µM) | 0.5 µg/mL (≈ 0.413 µM) | ≤ 0.125 µg/mL | 1 µg/mL (≈ 0.825 µM) | 0.25 µg/mL (≈ 0.206 µM) |
| CCC1OC(=O)[C@H](C)[C@@H](O[C@H]2C[C@@](C)(OC)[C@@H](OC(=O)CNC(=O)CCNCCOCCNc3cc4c(=O)c(C(=O)O)cn(C5CC5)c4cc3Cl)[C@H](C)O2)C(C)[C@@H](O[C@@H]2O[C@H](C)C[C@H](N(C)C)[C@H]2O)[C@](C)(O)C[C@@H](C)CN(C)[C@H](C)[C@@H](O)[C@]1(C)O (single isomer, unassigned) | ≤ 0.125 µg/mL | 2 µg/mL (≈ 1.63 µM) | > 64 µg/mL | 0.5 µg/mL (≈ 0.408 µM) | 0.5 µg/mL (≈ 0.408 µM) | 2 µg/mL (≈ 1.63 µM) | 1 µg/mL (≈ 0.816 µM) | ≤ 0.125 µg/mL | 1 µg/mL (≈ 0.816 µM) | 1 µg/mL (≈ 0.816 µM) | ≤ 0.125 µg/mL | 2 µg/mL (≈ 1.63 µM) | 0.5 µg/mL (≈ 0.408 µM) |
| CCC1OC(=O)[C@H](C)[C@@H](O[C@H]2C[C@@](C)(OC)[C@@H](OC(=O)CNC(=O)CCNCCOCCOCCNc3cc4c(cc3F)c(=O)c(C(=O)O)cn4C3CC3)[C@H](C)O2)C(C)[C@@H](O[C@@H]2O[C@H](C)C[C@H](N(C)C)[C@H]2O)[C@](C)(O)C[C@@H](C)CN(C)[C@H](C)[C@@H](O)[C@]1(C)O (single isomer, unassigned) | ≤ 0.125 µg/mL | 32 µg/mL (≈ 25.5 µM) | > 64 µg/mL | 4 µg/mL (≈ 3.19 µM) | 2 µg/mL (≈ 1.6 µM) | 8 µg/mL (≈ 6.38 µM) | 8 µg/mL (≈ 6.38 µM) | 0.5 µg/mL (≈ 0.399 µM) | 16 µg/mL (≈ 12.8 µM) | 16 µg/mL (≈ 12.8 µM) | ≤ 0.125 µg/mL | 32 µg/mL (≈ 25.5 µM) | 4 µg/mL (≈ 3.19 µM) |
| CCC1OC(=O)[C@H](C)[C@@H](O[C@H]2C[C@@](C)(OC)[C@@H](OC(=O)CNCCCNCCOCCNc3cc4c(cc3F)c(=O)c(C(=O)O)cn4C3CC3)[C@H](C)O2)C(C)[C@@H](O[C@@H]2O[C@H](C)C[C@H](N(C)C)[C@H]2O)[C@](C)(O)C[C@@H](C)CN(C)[C@H](C)[C@@H](O)[C@]1(C)O (single isomer, unassigned) | ≤ 0.125 µg/mL | 2 µg/mL (≈ 1.67 µM) | > 64 µg/mL | 0.5 µg/mL (≈ 0.418 µM) | 1 µg/mL (≈ 0.836 µM) | 2 µg/mL (≈ 1.67 µM) | 2 µg/mL (≈ 1.67 µM) | 0.25 µg/mL (≈ 0.209 µM) | 1 µg/mL (≈ 0.836 µM) | 2 µg/mL (≈ 1.67 µM) | ≤ 0.125 µg/mL | 4 µg/mL (≈ 3.35 µM) | 0.25 µg/mL (≈ 0.209 µM) |
| CCC1OC(=O)[C@H](C)[C@@H](O[C@H]2C[C@@](C)(OC)[C@@H](OC(=O)CNC(=O)CCNCCOCCNc3cc4c(cc3F)c(=O)c(C(=O)O)cn4C3CC3)[C@H](C)O2)C(C)[C@@H](O[C@@H]2O[C@H](C)C[C@H](N(C)C)[C@H]2O)[C@](C)(O)C[C@@H](C)CN(C)[C@H](C)[C@@H](O)[C@]1(C)O (single isomer, unassigned) | ≤ 0.125 µg/mL | 4 µg/mL (≈ 3.31 µM) | > 64 µg/mL | 4 µg/mL (≈ 3.31 µM) | 1 µg/mL (≈ 0.827 µM) | 4 µg/mL (≈ 3.31 µM) | 8 µg/mL (≈ 6.61 µM) | 0.25 µg/mL (≈ 0.207 µM) | 4 µg/mL (≈ 3.31 µM) | 8 µg/mL (≈ 6.61 µM) | ≤ 0.125 µg/mL | 16 µg/mL (≈ 13.2 µM) | 4 µg/mL (≈ 3.31 µM) |
| CC[C@H]1OC(=O)[C@@H](C)[C@H](O[C@@H]2C[C@](C)(OC)[C@H](OC(=O)CNC(=O)CCNCCOCCOCCNc3cc4c(=O)c(C(=O)O)cn(C5CC5)c4cc3Cl)[C@@H](C)O2)[C@H](C)[C@H](O[C@H]2O[C@@H](C)C[C@@H](N(C)C)[C@@H]2O)[C@@](C)(O)C[C@H](C)CN(C)[C@@H](C)[C@H](O)[C@@]1(C)O (stereo in doubt) | ≤ 0.125 µg/mL | 4 µg/mL (≈ 3.15 µM) | > 64 µg/mL | 1 µg/mL (≈ 0.787 µM) | 1 µg/mL (≈ 0.787 µM) | 4 µg/mL (≈ 3.15 µM) | 4 µg/mL (≈ 3.15 µM) | ≤ 0.125 µg/mL | 0.5 µg/mL (≈ 0.394 µM) | 2 µg/mL (≈ 1.57 µM) | ≤ 0.125 µg/mL | 8 µg/mL (≈ 6.3 µM) | 1 µg/mL (≈ 0.787 µM) |
| CC[C@H]1OC(=O)[C@@H](C)[C@H](O[C@@H]2C[C@](C)(OC)[C@H](OC(=O)CNCCCNCCOCCOCCNc3cc4c(=O)c(C(=O)O)cn(C5CC5)c4cc3Cl)[C@@H](C)O2)[C@H](C)[C@H](O[C@H]2O[C@@H](C)C[C@@H](N(C)C)[C@@H]2O)[C@@](C)(O)C[C@H](C)CN(C)[C@@H](C)[C@H](O)[C@@]1(C)O (stereo in doubt) | ≤ 0.125 µg/mL | 1 µg/mL (≈ 0.796 µM) | > 64 µg/mL | 0.25 µg/mL (≈ 0.199 µM) | 0.5 µg/mL (≈ 0.398 µM) | 2 µg/mL (≈ 1.59 µM) | 1 µg/mL (≈ 0.796 µM) | ≤ 0.125 µg/mL | 1 µg/mL (≈ 0.796 µM) | 1 µg/mL (≈ 0.796 µM) | ≤ 0.125 µg/mL | 2 µg/mL (≈ 1.59 µM) | 0.5 µg/mL (≈ 0.398 µM) |
| CC[C@H]1OC(=O)[C@@H](C)[C@H](O[C@@H]2C[C@](C)(OC)[C@H](OC(=O)CNC(=O)CCNCCNc3cc4c(=O)c(C(=O)O)cn(C5CC5)c4cc3Cl)[C@@H](C)O2)[C@H](C)[C@H](O[C@H]2O[C@@H](C)C[C@@H](N(C)C)[C@@H]2O)[C@@](C)(O)C[C@H](C)CN(C)[C@@H](C)[C@H](O)[C@@]1(C)O (stereo in doubt) | ≤ 0.125 µg/mL | 1 µg/mL (≈ 0.846 µM) | > 64 µg/mL | 0.25 µg/mL (≈ 0.212 µM) | 0.125 µg/mL (≈ 0.106 µM) | 0.5 µg/mL (≈ 0.423 µM) | 0.5 µg/mL (≈ 0.423 µM) | ≤ 0.125 µg/mL | 0.5 µg/mL (≈ 0.423 µM) | 0.25 µg/mL (≈ 0.212 µM) | ≤ 0.125 µg/mL | 0.5 µg/mL (≈ 0.423 µM) | 0.25 µg/mL (≈ 0.212 µM) |
